Source: publication PMC7455490 (Science Advances, 2020)
Where no end group is shown, it is not given here. [ ]: non-standard residue; d: D form.

Legend:
[1] = system: B16F10 tumor-bearing mice; assay: In vivo distribution after topical application, fluorescence imaging; details: 10 μg per mouse, 1, 3 and 6 hours
Procedure, shortened: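 Mice were anaesthetized and dorsal skin depilated, then DiI-labelled peptide-modified vesicles were applied topically. Whole-body fluorescence was imaged. Tumors and major organs were collected for fluorescence imaging at 6 hours after application.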

[2] = Photothermal response to NIR irritation; format: physicochemical; details: 1 μg/ml, 808 nm NIR 2 W/cm^2 for 3 min, n = 3
[3] = system: B16F10 cells; assay: qRT-PCR gene levels in treated B16F10 cells; format: cell-based, mouse; details: B16F10, + NIR, n = 3
[4] = system: B16F10 cells; assay: WB protein levels in treated B16F10 cells or their derived OMVs; format: cell-based, mouse; details: B16F10, + NIR (Fig. 4G)
[5] = system: B16F10 melanoma in C57BL/6 mice; assay: Antitumor performance, second wave; format: in vivo; details: NIR 0.6 W/cm^2, within 3 min, thermographic imaging
Procedure, shortened: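 B16F10 cells (3 × 10^6 per mouse) implanted s.c. in right flank of C57BL/6 mice; treatment began at 100 mm3 tumors. Groups (n = 6) got topical ICG-loaded test formulations (0.5 mg OMV/kg). Unabsorbed material was wiped off at 12 h, then the whole tumor was irradiated under anaesthesia at 808 nm, 0.6 W/cm2, 3 min. Tumor sections: TUNEL with proteinase K (20 μg/ml), fluorescein-dUTP 90 min, DAPI counterstain, confocal imaging. Also Fontana-Masson melanin stain, and IHC for cleaved caspase 3, CD63 and S100-β with HRP secondaries and hematoxylin counterstain.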

[6] = system: dorsal skin of C57BL/6 mice; assay: Skin penetration test, fluorescence in skin slices; format: in vivo; details: topical, 10 μg per mouse, 6 hours, fluorescence microscopy
Procedure, shortened: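 C57BL/6 mice, 4 weeks old, were anaesthetised and had their dorsal skin depilated. Once skin had restored full function, GFP-labelled test vesicles or free FITC-BSA were applied topically. After 6 h the mice were killed by cervical dislocation, and treated dorsal skin was collected, washed, paraffin-embedded and cut into 6 μm sections. Penetration depth was observed by fluorescence microscopy.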

[7] = system: B16F10 cells; assay: Peptide binding by flow cytometry, B16F10; format: cell-based, mouse; details: 5 μM peptide, 2 hours, compared with L02 cells
Procedure, shortened: (§1)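 Cells were grown in DMEM with 10% FBS and penicillin/streptomycin at 37°C, 5% CO2. They were seeded at 10^6 per well and cultured 24 h at 37°C. Then 5 μM test peptide was added for 2 h. Cells were washed twice with 4°C PBS, and intracellular fluorescence intensity was read by flow cytometry.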

[8] = system: L02 cells; assay: Peptide binding by flow cytometry, L02; format: cell-based, human; details: 5 μM peptide, 2 hours, low αvβ3 expression
Procedure, shortened: as §1

[9] = Bioactivity of TRAIL at high temperatures; details: 55 and 60°C, n = 3
[10] = Transdermal delivery of TRAIL, Franz diffusion cells; format: in vitro ADME, mice; details: C57BL/6 mouse skin, ELISA, n = 3
Procedure, shortened: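 Excised C57BL/6 mouse skin was mounted in Franz diffusion cells, with vesicle suspensions (1 μg/ml) in the donor cell. Receptor samples were withdrawn at 0.5, 1, 2, 4, 8, 10 and 24 h and replaced with fresh PBS. TRAIL in the receptor samples was quantified by ELISA.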

[11] = biological target: human recombinant αvβ3 integrin (R&D Systems), NT-647 labelled (human) (UniProt P06756); assay: MST
[12] = biological target: αvβ3 integrin on B16F10 melanoma cells (mouse (endogenous in B16F10), UniProt P43406 31-1044; O54890 26-787); assay: flow cytometry on cells
Chain of αvβ3 integrin on B16F10 melanoma cells (P43406 31-1044, chain 1 of 2): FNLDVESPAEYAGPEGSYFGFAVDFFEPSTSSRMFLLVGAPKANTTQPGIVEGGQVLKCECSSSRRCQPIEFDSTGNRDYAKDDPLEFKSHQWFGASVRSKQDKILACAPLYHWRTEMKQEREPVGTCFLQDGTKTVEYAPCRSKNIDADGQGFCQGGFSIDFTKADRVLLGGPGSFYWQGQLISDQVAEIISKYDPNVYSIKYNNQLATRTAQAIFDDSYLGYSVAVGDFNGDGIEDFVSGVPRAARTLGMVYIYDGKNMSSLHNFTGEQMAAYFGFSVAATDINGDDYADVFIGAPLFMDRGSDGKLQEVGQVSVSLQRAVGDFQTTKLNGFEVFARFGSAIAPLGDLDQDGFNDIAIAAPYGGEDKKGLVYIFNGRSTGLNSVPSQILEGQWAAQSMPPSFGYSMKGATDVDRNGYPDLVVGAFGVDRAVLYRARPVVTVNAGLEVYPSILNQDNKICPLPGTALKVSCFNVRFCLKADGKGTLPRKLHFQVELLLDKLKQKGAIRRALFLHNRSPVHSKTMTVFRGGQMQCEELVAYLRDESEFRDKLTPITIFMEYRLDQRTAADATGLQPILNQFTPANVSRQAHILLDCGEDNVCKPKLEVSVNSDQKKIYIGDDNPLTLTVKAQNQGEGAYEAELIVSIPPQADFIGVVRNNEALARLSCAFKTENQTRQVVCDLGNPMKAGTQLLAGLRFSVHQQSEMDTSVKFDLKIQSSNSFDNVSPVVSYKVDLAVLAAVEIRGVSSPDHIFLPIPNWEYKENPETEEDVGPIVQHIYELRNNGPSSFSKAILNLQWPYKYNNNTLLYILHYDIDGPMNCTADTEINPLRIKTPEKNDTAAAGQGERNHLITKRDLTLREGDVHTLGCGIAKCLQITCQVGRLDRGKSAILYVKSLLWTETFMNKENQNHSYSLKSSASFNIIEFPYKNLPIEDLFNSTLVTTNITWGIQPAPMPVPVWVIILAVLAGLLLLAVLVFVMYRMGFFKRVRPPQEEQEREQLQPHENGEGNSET
Chain of αvβ3 integrin on B16F10 melanoma cells (O54890 26-787, chain 2 of 2): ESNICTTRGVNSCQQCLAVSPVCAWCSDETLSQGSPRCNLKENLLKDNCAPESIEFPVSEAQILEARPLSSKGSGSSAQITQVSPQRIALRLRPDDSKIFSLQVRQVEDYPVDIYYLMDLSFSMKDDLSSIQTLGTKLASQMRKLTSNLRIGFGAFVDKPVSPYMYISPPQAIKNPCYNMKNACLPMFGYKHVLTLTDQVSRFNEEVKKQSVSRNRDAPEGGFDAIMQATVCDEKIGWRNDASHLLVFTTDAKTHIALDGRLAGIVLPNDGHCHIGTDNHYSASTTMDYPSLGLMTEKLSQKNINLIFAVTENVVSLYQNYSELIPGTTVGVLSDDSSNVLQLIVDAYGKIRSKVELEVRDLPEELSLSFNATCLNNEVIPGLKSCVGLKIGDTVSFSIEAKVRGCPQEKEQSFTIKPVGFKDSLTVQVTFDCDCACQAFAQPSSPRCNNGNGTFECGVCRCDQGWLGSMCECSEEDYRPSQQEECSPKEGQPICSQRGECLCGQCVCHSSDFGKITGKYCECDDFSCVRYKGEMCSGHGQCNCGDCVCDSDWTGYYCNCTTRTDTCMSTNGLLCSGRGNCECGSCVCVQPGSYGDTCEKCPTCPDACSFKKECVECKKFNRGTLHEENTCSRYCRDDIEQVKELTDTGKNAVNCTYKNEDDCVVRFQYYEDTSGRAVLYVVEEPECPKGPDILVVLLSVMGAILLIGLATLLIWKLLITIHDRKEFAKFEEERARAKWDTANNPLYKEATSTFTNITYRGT

## CCCCCCCCCCCCCCCCCCN1C(=CC=CC2=[N+](CCCCCCCCCCCCCCCCCC)c3ccccc3C2(C)C)C(C)(C)c2ccccc21.[O-][Cl+3]([O-])([O-])[O-] [Dil, 1,1′-dioctadecyl-3,3,3′,3′-tetramethylindocarbocyanine perchlorate]
[1]
  fluorescence at tumor site after topical application: Low fluorescent signal

## CC1(C)C(/C=C/C=C/C=C/C=C2\N(CCCCS(=O)(=O)O)c3ccc4ccccc4c3C2(C)C)=[N+](CCCCS(=O)(=O)[O-])c2ccc3ccccc3c21 [ICG, indocyanine green]
[2]
  temperature reached from 25°C upon NIR irritation: 35 °C
[3]
  c-FLIP mRNA level, decreased to: 63%
  survivin mRNA level, decreased to: 56%
[4]
  increase of cleaved caspase 3 level: 2.4 fold
  increase of cleaved caspase 8 level: 3.3 fold
[5]
  temperature of tumor sites: around 32 °C

## FITC-BSA: fluorescein isothiocyanate (FITC)–labeled bovine serum albumin
[6]
  penetration through SC, fluorescence in skin slices: incapable of penetrating through SC

## RhB-RGP: rhodamine B–labeled RGP (RW[code r]NMGGGGIVRRADRAAVP; also: rhodamine B label, position not given here)
[7]
  binding to B16F10 cells: significantly enhanced
[8]
  binding to L02 cells: weak binding

## TRAIL: Recombinant human tumor necrosis factor related apoptosis-inducing ligand
[9]
  bioactivity of TRAIL at high temperatures: No loss of bioactivity
[10]
  transdermal amount of TRAIL: too low to be detected

## RWRNMGGGGIVRRADRAAVP (not fully specified (residue 3); printed as RWrNMGGGGIVRRADRAAVP) [RGP (RWr…), αvβ3 integrin-specific peptide]
[11]
  Kd: 1.54 nM

## RW[code r]NMGGGGIVRRADRAAVP (also: rhodamine B label, position not given here) [rhodamine B-labeled RGP (RhB-RGP)]
[12]
  fold fluorescence intensity against RhB-RGD: 6.3 fold
